From ChEMBL document CHEMBL1123409, “Analogues of platelet activating factor. 4. Some modifications of the phosphocholine moiety” (J Med Chem, 1986) come the findings set out here.

Assay [1] is filed under the species Oryctolagus cuniculus. The assay is described as follows: The maximum aggregation response observed at 1.6e-4 M concentration of the compound. Format: functional.
A further assay relates to Rattus norvegicus. The assay is described as follows: Intravenous dose required to decrease mean arterial blood pressure (MABP) 50 mm Hg. The format is functional. The method in brief: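 Spontaneously hypertensive rats, dosed intravenously. The dose that lowers mean arterial blood pressure by 50 mm Hg is read from the dose-response curve.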
For assay [2], the species on record is Oryctolagus cuniculus. In words: Effective concentration required to produce 50% of maximum aggregation of platelets. Format: functional, organism-based. The method in brief:
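Aggregation tested in rabbit platelet-rich plasma. In each experiment, a dose-response curve was built from six to eight doses spanning 10^-9 to 10^-4 M, with three to four replicates per dose level. EC50 is the molar concentration giving 50% of that analogue's own maximum aggregation response.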

Assay [3] is filed under the species Oryctolagus cuniculus. The assay is described as follows: The maximum aggregation response observed at 1e-5 M concentration of the compound. Format: functional.
Assay [4] is described as follows: The ratio of (MABP / Platelet EC 50) x 10^-8.
The species named for assay [5] is Oryctolagus cuniculus. In words: The maximum aggregation response observed at 1.7e-4M concentration of the compound. The format is functional.
For assay [6], the species on record is Oryctolagus cuniculus. The assay is described as follows: The maximum aggregation response observed at 1.8e-4 M concentration of the compound. Format: functional.
The species named for assay [7] is Oryctolagus cuniculus. In words: The maximum aggregation response observed at 1e-6 M concentration of the compound. Format: functional.
The species named for assay [8] is Oryctolagus cuniculus. In words: The maximum aggregation response observed at 1.48e-5 M concentration of the compound. The format is functional.
The species named for assay [9] is Oryctolagus cuniculus. The assay is described as follows: The maximum aggregation response observed at 1.7e-4 M concentration of the compound. The format is functional.
The species entered for assay [10] is Oryctolagus cuniculus. The assay is described as follows: The maximum aggregation response observed at 5e-5 M concentration of the compound. The format is functional.
Assay [11] is described as follows: The ratio of (MABP / Platelet EC 50) x 100. The format is functional.
For assay [12], the species on record is Oryctolagus cuniculus. In words: The maximum aggregation response observed at 6.8e-6 M concentration of the compound. The format is functional.

Bounds are passed on as bounds.

`CCCCCCCCCCCCCCCCOCC(COP(=O)([O-])OCCCCCCCCCC[N+](C)(C)C)OC(C)=O` (stereo not given) had a Max aggregation response in the assay filed under Oryctolagus cuniculus [1] of 18. In addition, the Dose with Rattus norvegicus was over 4000 µg/kg. The compound further came in with an EC50 in the assay listed under Oryctolagus cuniculus [2] of 59 µM.
`CCCCCCCCCCCCCCCCCCOCC(COP(=O)([O-])OCCCC[N+](C)(C)C)OC(C)=O` (stereo not given) displayed a Max aggregation response in the assay filed under Oryctolagus cuniculus [3] of 71. In the assay with Rattus norvegicus, this compound came in with a Dose of 15.85 µg/kg. In addition, in assay [4], the Ratio is reported as 0.36.
Turning to `CCCCCCCCCCCCCCCCOCC(COP(=O)([O-])OCCCCCCCC[N+](C)(C)C)OC(C)=O` (stereo not given), the Max aggregation response in the assay listed under Oryctolagus cuniculus [5] is on record as 41. In the assay with Rattus norvegicus, this compound displayed a Dose of over 4000 µg/kg. The compound further displayed an EC50 in the assay filed under Oryctolagus cuniculus [2] of 37 µM.
In the case of `CCCCCCCCCCCCCCCCOCC(COP(=O)([O-])OC(C)C[N+](C)(C)C)OC(C)=O` (stereo not given), the Max aggregation response in the assay listed under Oryctolagus cuniculus [3] was found to be 74. Further, the Dose in the assay on Rattus norvegicus amounted to 1.16 µg/kg. In [4], the Ratio came to 0.28.
Take `CCCCCCCCCCCCCCCCOCC(COP(=O)([O-])OCCCC[N+](C)(C)C)OC(C)=O` (stereo not given): the Max aggregation response in the assay listed under Oryctolagus cuniculus [6] is 68. Moreover, the Dose with Rattus norvegicus came out at 4.84 µg/kg. The Ratio in assay [4] was found to be 0.65.
In the assay listed under Oryctolagus cuniculus [7], `CCCCCCCCCCCCCCCCOCC(COP(=O)([O-])OCC(C)[N+](C)(C)C)OC(C)=O` (stereo not given) yielded a Max aggregation response of 66. The same compound came in with a Dose with Rattus norvegicus of 0.15 µg/kg. In addition, in [4], the Ratio is 0.47.
The compound `CCCCCCCCCCCCCCCCCCOCC(COP(=O)([O-])OCC[N+](C)(C)C)OC(C)=O` (stereo not given) showed a Max aggregation response in the assay listed under Oryctolagus cuniculus [8] of 75. For the same compound, in the assay with Rattus norvegicus, the Dose amounted to 3.17 µg/kg. Besides, the Ratio in assay [4] is listed as 1.34.
Compound `CCCCCCCCCCCCCCCCOCC(COP(=O)([O-])OCCCCCC[N+](C)(C)C)OC(C)=O` (stereo not given) showed a Max aggregation response in the assay listed under Oryctolagus cuniculus [9] of 35. This compound yielded a Dose in the assay with Rattus norvegicus of 164.9 µg/kg. The compound also displayed a concentration giving a half-maximal response (EC50) in the assay listed under Oryctolagus cuniculus [2] of 27 µM. Besides, the Ratio in [4] is recorded as 0.06.
`CCCCCCCCCCCCCCCCCCOCC(COP(=O)([O-])CC[N+](C)(C)C)OC(C)=O` (stereo not given) returned a Max aggregation response in the assay listed under Oryctolagus cuniculus [3] of 82. This compound also returned a Dose with Rattus norvegicus of 76.54 µg/kg. Moreover, in assay [4], the Ratio is 3.83.
As for `CCCCCCCCCCCCCCCCOCC(COP(=O)([O-])OCC(c1ccccc1)[N+](C)(C)C)OC(C)=O` (stereo not given), in the assay filed under Oryctolagus cuniculus [10], the Max aggregation response is given as 69. This compound also gave a Dose with Rattus norvegicus of 3.93 µg/kg. Moreover, the Ratio in assay [11] is recorded as 0.06.
The compound `CCCCCCCCCCCCCCCCOCC(COP(=O)([O-])Oc1cccc(C[N+](C)(C)C)c1)OC(C)=O` (stereo not given) came in with a Max aggregation response in the assay filed under Oryctolagus cuniculus [10] of 64. For the same compound, the Dose in the assay on Rattus norvegicus came to 1.36 µg/kg. Also, the Ratio in assay [4] was 0.23.
On to `CCCCCCCCCCCCCCCCOCC(COP(=O)([O-])OCCC[N+](C)(C)C)OC(C)=O` (stereo not given), for which the Max aggregation response in the assay filed under Oryctolagus cuniculus [7] is recorded as 65. Moreover, the Dose in the assay with Rattus norvegicus came out at 1.43 µg/kg. In addition, the Ratio in assay [4] stood at 0.57.
On to `CCCCCCCCCCCCCCCCOCC(COP(=O)([O-])OCC[N+](C)(C)C)OC(C)=O` (stereo not given) [PLATELET ACTIVATING FACTOR], for which the Max aggregation response in the assay filed under Oryctolagus cuniculus [12] turned out to be 71. Also, the Dose in the assay on Rattus norvegicus was 1.25 µg/kg. Moreover, the Ratio in assay [4] amounted to 0.47.
